Experimental data gathered from unrelated publications.
Protocols differ between the studies behind these lines.
Observed: cell growth or viability

With COc1cccc2c1C(=O)c1c(O)c3c(c(O)c1C2=O)C[C@@](O)(C(=O)CO)C[C@@H]3O[C@H]1C[C@H](N)[C@H](O)[C@H](C)O1 the IC50 was 120 nM (NCI-H1650; MTT; 72 h).
COc1nc(NCc2cn(-c3ccc(C(=O)Nc4ccc(F)cc4)cc3)nn2)nc(OC)n1 gave an IC50 of 1030 nM (Caco-2; MTT; 72 h).
CCNCCCn1c2c(c3cc(OC)c(OC)cc3c1=O)C(=O)c1cc3c(nc1-2)OCO3 gave an IC50 of 53 nM (TC-32; MTS; 72 h).
CCCOc1nc(-c2cccc(O)c2)cc(-c2cc3cc(Cl)ccc3nc2N2CCOCC2)c1C#N has an IC50 of 355 nM (Caco-2; MTT; 72 h).
The IC50 of COc1nc(NCc2cn(-c3ccc(C(=O)Nc4ccc(Cl)cc4)cc3)nn2)nc(OC)n1 is reported as 543 nM (Caco-2; MTT; 72 h).
For CC1(C)CCC(CN2CCN(c3ccc(C(=O)NS(=O)(=O)c4ccc(NCC5CCOCC5)c([N+](=O)[O-])c4)c(Oc4cnc5[nH]ccc5c4)c3)CC2)=C(c2ccc(Cl)cc2)C1, the IC50 was 25 nM (SU-DHL-4; ATP luminescence; 48 h).
The IC50 of COc1nc(NCc2cn(-c3ccc(C(=O)Nc4ccc(C(F)(F)F)cc4)cc3)nn2)nc(OC)n1 is reported as 171 nM (Caco-2; MTT; 72 h).
With C=CC(=O)N1CCN(c2nc(=O)n(-c3c(C)ccnc3C(C)C)c3nc(-c4c(O)cccc4F)c(F)cc23)[C@@H](C)C1 the IC50 was 48.8 nM (UMUC3; ATP luminescence).
With Nc1n[nH]c2nc(-c3cccc(O)c3)cc(-c3cc4ccccc4nc3N3CCOCC3)c12 the IC50 was 625 nM (Caco-2; MTT; 72 h).
C=C(F)C(=O)N1CCN(c2nc(OC[C@@H]3CCCN3C)nc3c2CCN(c2cccc4cccc(Cl)c24)C3)C[C@@H]1CC#N gave an IC50 of 294 nM (UMUC3; ATP luminescence).
With COc1cc2c3c(n(CCCNCCO)c(=O)c2cc1OC)-c1nc2c(cc1C3=O)OCO2 the IC50 was 104 nM (TC-32; MTS; 72 h).
With C/C(=N\NC(=O)c1cccc(S(=O)(=O)N2CCN(C)CC2)c1)c1cc(Cl)ccc1O the IC50 was 3300 nM (TC-32; resazurin).
With COc1nc(NCc2cn(-c3ccc(C(=O)Nc4ccc(C)cc4)cc3)nn2)nc(OC)n1 the IC50 was 514 nM (Caco-2; MTT; 72 h).
For CCOc1nc(-c2cccc(O)c2)cc(-c2cc3cc(Cl)ccc3nc2N2CCOCC2)c1C#N, the IC50 was 117 nM (Caco-2; MTT; 72 h).
COc1nc(NCc2cn(-c3ccc(NC(=O)c4ccc(F)cc4)cc3)nn2)nc(OC)n1 gave an IC50 of 550 nM (Caco-2; MTT; 72 h).
COc1cc2c3c(n(CCCN4CCOCC4)c(=O)c2cc1OC)-c1nc2c(cc1C3=O)OCO2 has an IC50 of 569 nM (TC-32; MTS; 72 h).
